Here are results for 38 compounds from ChEMBL document CHEMBL4184236, “Design, synthesis and biological evaluation of matrine derivatives as potential anticancer agents” (Bioorg Med Chem Lett, 2018).

Type in all cases: functional, cell-based
The subject of assay [1] is SMMC-7721. Kind of assay: Anticancer activity against human SMMC7721 cells assessed as reduction in cell viability incubated for 48 hrs MTT assay. The following applies: SMMC-7721, 48 h. Put shortly: (§1)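 MTT assay on human hepatocarcinoma SMMC-7721, lung carcinoma A549 and nasopharyngeal carcinoma CNE2 cells, with matrine as comparator and cisplatin as positive control. IC50 is the concentration that lowers optical density of treated cells by 50% versus untreated cells, given as the mean ± SD of three experiments.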

Assay [2] deals with A549. Kind of assay: Anticancer activity against human A549 cells assessed as reduction in cell viability incubated for 48 hrs MTT assay. The following applies: A549, 48 h. The method in brief: as §1
In assay [3] the test system is CNE-2. In words: Anticancer activity against human CNE2 cells assessed as reduction in cell viability incubated for 48 hrs MTT assay. The following applies: CNE-2, 48 h. Put shortly:
as §1

pIC50: −log10 of the molar value.

As to `CC(C)(C)c1ccc(Cn2cc(/C=C3\CC[C@@H]4[C@H]5CCCN6CCC[C@@H](CN4C3=O)[C@@H]56)c3ccccc32)cc1`, the pIC50 (as a rule, the IC50 on a negative log10 scale, so that one unit is a factor of ten) in assay [1] was 5.02; in assay [2], 5.01; in assay [3], 5.11.

As to `O=C1/C(=C/c2cccn2Cc2ccc(OC(F)(F)F)cc2)CC[C@@H]2[C@H]3CCCN4CCC[C@@H](CN12)[C@@H]34`, the values for the pIC50 in assay [1], in assay [2] and in assay [3] were 4.44, 4.33 and 4.62, respectively.

With `O=C1/C(=C/c2cn(Cc3ccc(Cl)cc3)c3ccccc23)CC[C@@H]2[C@H]3CCCN4CCC[C@@H](CN12)[C@@H]34`, the figures for the pIC50 in assay [1], in assay [2] and in assay [3] were 4.95, 4.92 and 4.96, respectively.

As to `COc1cc(Cn2cccc2/C=C2\CC[C@@H]3[C@H]4CCCN5CCC[C@@H](CN3C2=O)[C@@H]45)cc(OC)c1OC`, the pIC50 is 4.88 in assay [1], 4.72 in assay [2] and 5.11 in assay [3].

`CC(C)(C)c1ccc(Cn2ccc3cc(/C=C4\CC[C@@H]5[C@H]6CCCN7CCC[C@@H](CN5C4=O)[C@@H]67)ccc32)cc1`: the pIC50 in assay [1] is 4.97; in assay [2], 4.96; in assay [3], 5.05.

`O=C1/C(=C/c2cccn2Cc2cccc(Cl)c2)CC[C@@H]2[C@H]3CCCN4CCC[C@@H](CN12)[C@@H]34`: the pIC50 in assay [1] was 4.68; in assay [2] it was 4.65; in assay [3], 4.79.

With `O=C1/C(=C/c2cn(Cc3cccc(Cl)c3)c3ccccc23)CC[C@@H]2[C@H]3CCCN4CCC[C@@H](CN12)[C@@H]34`, the pIC50 is 5.12 in assay [1], 5.12 in assay [2] and 5.20 in assay [3].

With `O=C1/C(=C/c2cn(Cc3ccccc3Cl)c3ccccc23)CC[C@@H]2[C@H]3CCCN4CCC[C@@H](CN12)[C@@H]34`, the pIC50 in assay [1] is 4.76; in assay [2], 4.74; in assay [3], 4.76.

In the case of `COc1ccc2c(/C=C3\CC[C@@H]4[C@H]5CCCN6CCC[C@@H](CN4C3=O)[C@@H]56)cn(Cc3ccc(Cl)cc3)c2c1`, the pIC50 in assay [1] was 5.06; in assay [2], 5.00; in assay [3] it was 5.16.

With `O=C1CCC[C@@H]2[C@H]3CCCN4CCC[C@@H](CN12)[C@@H]34` [MATRINE], the pIC50 in assay [1] is 2.18; in assay [2], 2.24; in assay [3], 2.28.

Regarding `O=C1/C(=C/c2cccn2Cc2ccc(Br)cc2)CC[C@@H]2[C@H]3CCCN4CCC[C@@H](CN12)[C@@H]34`, the results for the pIC50 in assay [1], in assay [2] and in assay [3] were 4.75, 4.64 and 4.75, respectively.

For `O=C1/C(=C/c2cccn2Cc2ccc(Cl)cc2)CC[C@@H]2[C@H]3CCCN4CCC[C@@H](CN12)[C@@H]34`, the pIC50 in assay [1] is 4.67; in assay [2] it was 4.67; in assay [3] it was 4.82.

Turning to `O=C1/C(=C/c2ccc3c(ccn3Cc3cccc(Cl)c3)c2)CC[C@@H]2[C@H]3CCCN4CCC[C@@H](CN12)[C@@H]34`, the negative logarithm of the IC50 (pIC50) in assay [1] was 4.59; in assay [2] it was 4.52; in assay [3] it was 4.84.

For `CC(C)(C)c1ccc(Cn2cccc2/C=C2\CC[C@@H]3[C@H]4CCCN5CCC[C@@H](CN3C2=O)[C@@H]45)cc1`, the pIC50 was 4.80 in assay [1], 4.80 in assay [2] and 4.86 in assay [3].

With `Cn1cccc1/C=C1\CC[C@@H]2[C@H]3CCCN4CCC[C@@H](CN2C1=O)[C@@H]34`, the negative-log IC50 (pIC50) in assay [1], in assay [2] and in assay [3] was less than 4.00 throughout.

With `COc1ccc(Cn2cccc2/C=C2\CC[C@@H]3[C@H]4CCCN5CCC[C@@H](CN3C2=O)[C@@H]45)cc1`, the pIC50 in assay [1] was 4.38; in assay [2], 4.41; in assay [3], 4.54.

Turning to `Cc1ccccc1Cn1cccc1/C=C1\CC[C@@H]2[C@H]3CCCN4CCC[C@@H](CN2C1=O)[C@@H]34`, the values for the negative-log IC50 (pIC50) in assay [1], in assay [2] and in assay [3] were 4.65, 4.53 and 4.55, respectively.

In the case of `O=C1/C(=C/c2cccc3c2ccn3Cc2cccc(Cl)c2)CC[C@@H]2[C@H]3CCCN4CCC[C@@H](CN12)[C@@H]34`, the pIC50 in assay [1] is 5.17; in assay [2], 5.15; in assay [3], 5.18.

Take `COc1ccc(Br)c(Cn2cccc2/C=C2\CC[C@@H]3[C@H]4CCCN5CCC[C@@H](CN3C2=O)[C@@H]45)c1`: the results for the pIC50 in assay [1], in assay [2] and in assay [3] were 4.91, 4.84 and 4.94, respectively.

Regarding `COc1cccc(Cn2cc(/C=C3\CC[C@@H]4[C@H]5CCCN6CCC[C@@H](CN4C3=O)[C@@H]56)c3ccccc32)c1`, the pIC50 in assay [1] is 4.86; in assay [2] it was 4.81; in assay [3], 5.03.

Consider `COc1ccc(Cn2cc(/C=C3\CC[C@@H]4[C@H]5CCCN6CCC[C@@H](CN4C3=O)[C@@H]56)c3ccccc32)cc1`, for which the pIC50 in assay [1] is 5.10; in assay [2], 4.95; in assay [3] it was 5.07.

Turning to `O=C1/C(=C/c2cccn2Cc2cccc(Br)c2)CC[C@@H]2[C@H]3CCCN4CCC[C@@H](CN12)[C@@H]34`, the pIC50 in assay [1] is 4.79; in assay [2] it was 4.86; in assay [3] it was 4.82.

As for `COc1ccc2c(/C=C3\CC[C@@H]4[C@H]5CCCN6CCC[C@@H](CN4C3=O)[C@@H]56)cn(Cc3ccc4ccccc4c3)c2c1`, the pIC50 is 5.04 in assay [1], 4.88 in assay [2] and 5.27 in assay [3].

`O=C1/C(=C/c2cn(Cc3ccc(OC(F)(F)F)cc3)c3ccccc23)CC[C@@H]2[C@H]3CCCN4CCC[C@@H](CN12)[C@@H]34`: the negative-log IC50 (pIC50) was 5.17 in assay [1], 5.15 in assay [2] and 5.18 in assay [3].

Turning to `O=C1/C(=C/c2cccn2Cc2ccccc2)CC[C@@H]2[C@H]3CCCN4CCC[C@@H](CN12)[C@@H]34`, the pIC50 in assay [1] is 4.42; in assay [2] it was 4.37; in assay [3], 4.34.

`Cc1ccc(Cn2cccc2/C=C2\CC[C@@H]3[C@H]4CCCN5CCC[C@@H](CN3C2=O)[C@@H]45)cc1`: the results for the pIC50 in assay [1], in assay [2] and in assay [3] were 4.55, 4.61 and 4.66, respectively.

Regarding `O=C1/C(=C/c2cn(Cc3ccc(OC(F)(F)F)cc3)c3ccc(Cl)cc23)CC[C@@H]2[C@H]3CCCN4CCC[C@@H](CN12)[C@@H]34`, the pIC50 in assay [1] was 5.01; in assay [2] it was 5.28; in assay [3] it was 5.45.

Turning to `Cc1ccc2c(c1)c(/C=C1\CC[C@@H]3[C@H]4CCCN5CCC[C@@H](CN3C1=O)[C@@H]45)cn2Cc1ccc2ccccc2c1`, the pIC50 in assay [1] was 5.49; in assay [2], 5.30; in assay [3], 5.45.

For `O=C1/C(=C/c2cccn2Cc2ccccc2Cl)CC[C@@H]2[C@H]3CCCN4CCC[C@@H](CN12)[C@@H]34`, the pIC50 was 4.59 in assay [1], 4.58 in assay [2] and 4.58 in assay [3].

Take `Cc1ccc(Cn2cc(/C=C3\CC[C@@H]4[C@H]5CCCN6CCC[C@@H](CN4C3=O)[C@@H]56)c3ccccc32)cc1`: the pIC50 was 5.04 in assay [1], 5.01 in assay [2] and 5.05 in assay [3].

In the case of `Cc1ccccc1Cn1cc(/C=C2\CC[C@@H]3[C@H]4CCCN5CCC[C@@H](CN3C2=O)[C@@H]45)c2ccccc21`, the pIC50 is 4.92 in assay [1], 4.92 in assay [2] and 4.97 in assay [3].

Take `O=C1/C(=C/c2cn(Cc3ccc(Br)cc3)c3ccccc23)CC[C@@H]2[C@H]3CCCN4CCC[C@@H](CN12)[C@@H]34`: the pIC50 is 4.77 in assay [1], 4.74 in assay [2] and 4.83 in assay [3].

For `O=C1/C(=C/c2cccn2Cc2ccc(OCc3ccccc3)cc2)CC[C@@H]2[C@H]3CCCN4CCC[C@@H](CN12)[C@@H]34`, the pIC50 in assay [1] was 4.89; in assay [2], 4.88; in assay [3], 4.96.

Regarding `Cc1cc(C)cc(Cn2cccc2/C=C2\CC[C@@H]3[C@H]4CCCN5CCC[C@@H](CN3C2=O)[C@@H]45)c1`, the pIC50 in assay [1] is 4.31; in assay [2], less than 4.30; in assay [3] it was 4.49.

Regarding `COc1ccc2c(c1)c(/C=C1\CC[C@@H]3[C@H]4CCCN5CCC[C@@H](CN3C1=O)[C@@H]45)cn2Cc1ccc(Cl)cc1`, the pIC50 is 5.25 in assay [1], 5.15 in assay [2] and 5.33 in assay [3].

On to `COc1ccc2c(c1)c(/C=C1\CC[C@@H]3[C@H]4CCCN5CCC[C@@H](CN3C1=O)[C@@H]45)cn2Cc1ccccc1Cl`, for which the pIC50 in assay [1] is 5.21; in assay [2], 5.20; in assay [3] it was 5.22.

Consider `Cc1ccc2c(c1)c(/C=C1\CC[C@@H]3[C@H]4CCCN5CCC[C@@H](CN3C1=O)[C@@H]45)cn2Cc1cccc(Cl)c1`, for which the figures for the pIC50 in assay [1], in assay [2] and in assay [3] were 5.08, 5.04 and 4.93, respectively.

For the compound `O=C1/C(=C/c2cn(Cc3ccc(OC(F)(F)F)cc3)c3ccc(Br)cc23)CC[C@@H]2[C@H]3CCCN4CCC[C@@H](CN12)[C@@H]34`, the pIC50 was 4.94 in assay [1], 5.04 in assay [2] and 5.22 in assay [3].
